# CaV13 FRET inh: Primary screen for inhibitors of IQ motif and Ca2+-dependent inactivation inhibitor domain binding in CACNA1D, Förster resonance energy transfer in living cells, … | HEK cells, CFP/YFP FRET ICDI-IQ, plate reader, 10 min; percent FRET-ratio fall versus neutral wells | AID 743397 | inhibition, % at 12.3 µM | hit rate 0.098% among 340,000;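 active = mean replicate inhibition of at least 30% and at least 1% of replicates passing that level; inconclusive = only one of the two criteria is met; inactive = neither criterion is met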;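 note: 0% = median of the neutral control wells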
# DENV2 CPE rescue: DENV2-induced cell death inhibition; CPE inhibition, % at 9.99 µM; hit rate 1.7% among 350,000; AID 651640; DENV2-infected cells, cytopathic effect rescue, plate reader; in the data active = CPE inhibition above about 20%, passing the limit was not always enough; inconclusive = no clear call, values can overlap the other calls; tested in BHK-21 cells;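 note: 0% = median of neutral control wells and 100% = median of positive control wells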
# MLL AF4-AF9 inh: MLL-AF4/AF9 protein interaction inhibition | AlphaScreen, biotin-AF4 peptide binding to FLAG-AF9 | inhibition, % at 10 µM | hit rate 0.47% among 350,000 | AID 651704;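 active = every replicate reaching a set inhibition limit, whatever the replicate mean, cut at about 25% in these data; inconclusive = mean inhibition reaches that limit but some replicates miss it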;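 note: 0% = plate neutral control median and 100% = total signal loss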
# SIRT5 block: blocks human SIRT5 desuccinylation of peptide | Purified SirT5, succinyl-peptide AMC, trypsin-coupled fluorescence | inhibition, % at 15 µM | hit rate 1.1% among 330,000; in the data active = inhibition above about 15%; inconclusive = no clear call, values can overlap the other calls
# Target sequence (Q9NXA8 whole entry, looked up): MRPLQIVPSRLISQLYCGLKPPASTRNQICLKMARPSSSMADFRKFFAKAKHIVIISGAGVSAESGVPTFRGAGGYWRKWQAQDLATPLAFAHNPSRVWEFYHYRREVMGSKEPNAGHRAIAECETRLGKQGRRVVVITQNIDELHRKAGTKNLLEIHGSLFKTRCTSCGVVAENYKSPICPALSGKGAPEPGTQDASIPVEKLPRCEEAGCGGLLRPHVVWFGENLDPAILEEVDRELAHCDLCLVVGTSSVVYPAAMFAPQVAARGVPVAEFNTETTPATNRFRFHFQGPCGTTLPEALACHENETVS
# S100A4 inh HTS: blocks human S100A4 binding to myosin IIA peptide | P26447 | inhibition, % at 10.7 µM | hit rate 0.14% among 360,000 | S100A4/TAMRA-MyoIIA peptide fluorescence polarization | AID 652163;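 active = mean inhibition of at least 70% across replicates, with every replicate also reaching that level; inconclusive = mean inhibition reaches 70% but some replicates fall short; inactive = mean inhibition below 70%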
# Target sequence (P26447 whole entry, looked up): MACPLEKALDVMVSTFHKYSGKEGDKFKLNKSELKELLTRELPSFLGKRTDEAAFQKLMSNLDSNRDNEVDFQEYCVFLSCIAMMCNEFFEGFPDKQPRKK
#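 System – human S100A4 monomer protein, biochemical binding assay · Buffer or medium – Calcium-containing HEPES buffer, pH 7.2 · Timing – 5 min between mix addition and reading · Also added – TAMRA-labelled myosin IIA heavy-chain peptide probe, 5 nM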
# The depositor's hits bear a star; u = inconclusive; x = not tested or not shown; ! = not confirmed by another sample. Most compounds without a hit are left out; they make up all but 2.7% or so of the library.
SMILES,CaV13 FRET inh,DENV2 CPE rescue,MLL AF4-AF9 inh,SIRT5 block,S100A4 inh HTS
Cc1ccc(S(=O)(=O)NNC(=O)c2c(O)c3ccccc3[nH]c2=O)cc1,-3,1,-20,17*,-4
C[C@H](CO)N1C[C@H](C)[C@@H](CN(C)S(=O)(=O)c2cn(C)cn2)OCCCC[C@H](C)Oc2ccc(NS(=O)(=O)c3ccccc3)cc2C1=O,x,-2,5,3,-3
Cc1noc(C)c1NC(=O)Nc1ccc2c(c1)C(=O)N([C@H](C)CO)C[C@H](C)[C@@H](CN(C)Cc1ccc(C(F)(F)F)cc1)OCCCC[C@@H](C)O2,x,-9,1,26*,-9
FC(F)(F)c1ccccc1CN1CCCc2nc(-c3ccc(Br)cc3)ccc21,-4,42*,-1,x,-14
CN1C(=O)c2cc(NC(=O)c3cccs3)ccc2OC[C@@H]2O[C@H](CC(=O)O)CC[C@H]21,x,x,-2,x,x
CC(C)CC#Cc1ccc2c(c1)O[C@H](CN(C)C(=O)C1CCCCC1)[C@H](C)CN([C@H](C)CO)S2(=O)=O,x,2,2,3,2
COc1ccc(NC(=O)Nc2ccc3c(c2)CC(=O)N([C@H](C)CO)C[C@@H](C)[C@@H](CN(C)C(=O)Nc2ccccc2)O3)cc1,x,9,2,-4,-1
O=C(CCN1CCCCC1)N[C@H]1CC[C@H](CCn2cc(-c3ccccc3)nn2)O[C@H]1CO,x,0,0,1,1
CC(C)NC(=O)N1[C@@H](CO)[C@@H]2c3ccccc3N(C(=O)Nc3ccccc3)C[C@@H]21,x,12,2,-2,1
C[C@@H]1CN([C@H](C)CO)C(=O)c2cccc(NC(=O)Nc3ccccc3)c2O[C@@H]1CN(C)Cc1ccc(C(=O)O)cc1,x,16,0,-4,8
C[C@@H]1CN([C@H](C)CO)C(=O)c2cc(/C=C/c3ccccc3)cnc2O[C@H]1CN(C)S(=O)(=O)c1ccccc1,x,11,3,-6,2
COc1cccc([C@@H]2CC=C(C(=O)O)[C@H](c3ccccc3F)N2S(=O)(=O)c2ccc(C)cc2)c1,-4,21*,1,x,-2
CN(C)C(=O)c1ccc(-c2ccc([C@@H]3[C@@H](CO)N4CCCCN(C(=O)C5CCCC5)C[C@@H]34)cc2)cc1,x,-6,-7,4,-4
C[C@H](CO)N1C[C@H](C)[C@@H](CN(C)C(=O)Nc2ccc(F)cc2)Oc2ncc(-c3ccc(F)cc3)cc2C1=O,-10,24*!,0,-3,-3
OC[C@@H]1[C@H](c2ccc(C#CC3CCCC3)cc2)[C@H]2CN(CCC(F)(F)F)CCCCN12,x,-10,25*,2,-49
COc1ccc(C(C)=NNc2ccc([N+](=O)[O-])cc2S(=O)(=O)Nc2ccccc2C(=O)O)c(OC)c1,-18,-1,7,15*,1
C[C@H](CO)N1C[C@H](C)[C@@H](CN(C)S(=O)(=O)c2ccccc2)OCCCC[C@H](C)Oc2ccc(NC(=O)c3ccncc3)cc2C1=O,x,-10,1,-2,-19
C[C@@H]1CN([C@H](C)CO)C(=O)c2cc(NC(=O)Cn3cnnn3)ccc2O[C@@H]1CN(C)Cc1ccc(C(=O)Nc2ccccc2N)cc1,x,17,3,1,3
Cc1c(C(=O)N(Cc2ccccc2)C2CCS(=O)(=O)C2)oc2ccccc12 (configuration not stated),-6,-7,u,16*,3
Cc1ccc(S(=O)(=O)N[C@@H]2C=C[C@@H](CC(=O)N3CCc4ccccc4C3)O[C@@H]2CO)cc1,x,28*,-2,-4,3
Clc1cc(Br)ccc1OCCN1CCOCC1,-2,-7,5,26*,19
COc1cc2c(cc1OC)CN(C(=O)[C@@H]1[C@H]3C(=O)O[C@H](c4ccccc4)[C@H](c4ccccc4)N3[C@H](c3ccc(OCCO)cc3)[C@@]13C(=O)Nc1ccc(C#CCNC(N)=O)cc13)CC2,x,6,-2,23*,-6
CCC(N=c1cc(-c2ccc(OC)c(OC)c2)oc2ccc(C)cc12)C(=O)O (configuration not stated),-5,22*,-6,3,-3
CO[C@@H]1CN(C)C(=O)c2ccc(NC(=O)c3ccc4c(c3)OCO4)cc2OC[C@H](C)N(CCC(F)(F)F)C[C@H]1C,x,-2,5,16*,-2
C[C@H]1CN([C@@H](C)CO)C(=O)c2cc(NC(=O)Nc3ccc(C(F)(F)F)cc3)ccc2O[C@H]1CN(C)C(=O)Nc1ccc2c(c1)OCO2,x,3,4,6,1
SMILES,CaV13 FRET inh,DENV2 CPE rescue,MLL AF4-AF9 inh,SIRT5 block,S100A4 inh HTS
Cc1ccc2c(c1)-c1c(cnn1CC(=O)Nc1ccccc1N1CCN(C)CC1)CO2,46*,1,0,-1,2
CC(=O)Nc1cc(-c2cccc(C(=O)NCCN(C)C)c2)cn2c(-c3ccccc3)cnc12,-6,u,-8,x,-5
C[C@@H]1CN([C@H](C)CO)C(=O)c2c(c3ccccc3n2C)-c2ccccc2CO[C@H]1CN(C)Cc1ccc2c(c1)OCCN2C,-3,28*!,42*!,0,3
COc1ccc2c3c(n(C)c2c1)[C@H](CO)NCC31CN(Cc2cc(-c3ccccc3)on2)C1,x,-2,40*,x,-19
C[C@@H]1CN([C@H](C)CO)C(=O)c2cc(NS(=O)(=O)c3ccc(Cl)cc3)ccc2O[C@@H](C)CCCCO[C@H]1CN(C)S(=O)(=O)c1ccc(Cl)cc1,x,54*,x,x,x
Cc1ccccc1-c1ccc([C@@H]2[C@@H](CO)N3CCCCN(S(=O)(=O)c4ccc(F)cc4)C[C@@H]23)cc1,x,x,x,-2,x
C[C@@H]1CN([C@H](C)CO)S(=O)(=O)c2ccc(C#CCN(C)C)cc2O[C@@H]1CN(C)Cc1ccc(F)cc1,x,-3,14,0,7
Fc1ccccc1C1c2[nH]c3ccccc3c2CCN1Cc1cccn1-c1ncccn1 (configuration not stated),-5,-2,27*,-4,-8
C[C@@H]1CN([C@H](C)CO)S(=O)(=O)c2ccc(-c3cccc(F)c3)cc2O[C@H]1CN(C)C,x,1,2,-3,5
CC(=O)N1c2ccc(S(=O)(=O)N3CCCC(C(=O)NCc4ccccc4Cl)C3)cc2CC1C (configuration not stated),-6,-4,-1,-1,0
Cc1ccc(NC(=O)CSC(C)C(=O)OCC(=O)N2CCN(C(=O)c3ccco3)CC2)cc1 (configuration not stated),-4,86*,-4,0,-9
COc1cccc(S(=O)(=O)Nc2ccc3c(c2)C(=O)N(C)C[C@@H](OC)[C@@H](C)CN(C(=O)Cc2cccnc2)[C@H](C)CO3)c1,x,52*,-1,x,1
Cn1cnc(S(=O)(=O)N2CCCCN3[C@H](C2)[C@@H](c2ccc(-c4ccccc4)cc2)[C@@H]3CO)c1,x,6,-1,0,-3
O=C(Nc1ccc2c(c1)OCCO2)C(c1ccnc2ccccc12)N1CCN(c2ccc(F)cc2)CC1 (configuration not stated),-4,u,2,29*,-6
COc1ccc2c3c(n(C)c2c1)[C@@H](CO)N(C(C)=O)CC31CCN(C(=O)c2cnccn2)CC1,x,23*,2,-3,-1
